Active and inactive are the calls of the source. The rule behind the calls is not given here.
Legend:
[1] = tested on: A549; experiment: Induction of apoptosis in human A549 cells assessed as viable cells at 0.3 uM incubated for 48 hrs by Annexin V-FITC and PI staining based flow cytometric analysis (reference value: 95.5%); type: functional; conditions: A549, 48 h, read-out: Activity
[2] = tested on: A549; experiment: Antiproliferative activity against human A549 cells assessed as inhibition of cell growth incubated for 48 hrs by MTT assay; type: functional, cell-based; conditions: A549, 48 h
How it was run: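 MTT read-out. Cells seeded at 5.0 × 10⁴ cells/ml and cultured 24 h, then exposed to the drug over a range of concentrations for 48 h, with matching DMSO as control. MTT (5 mg/ml) added for 4 h, supernatant removed, formazan dissolved in DMSO, OD read at 570 nm. Run in triplicate, mean ± SD (n = 3).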

[3] = tested on: A549; experiment: Induction of cell cycle arrest in human A549 cells assessed as accumulation at G2 phase at 0.8 uM incubated for 24 hrs by PI staining based flow cytometric analysis (reference value: 19.37%); type: functional
How it was run: (§1)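 A549 cells (4×10^5 per 6 cm dish) were grown 24 h, then exposed to compound (0.2, 0.4, 0.8 μM) or DMSO for 24 h. Cells fixed in 75% ethanol at −20 °C for at least 12 h, treated with RNase A at 37 °C for 30 min, then stained with PI for 15 min in the dark. Analysed by flow cytometry, mean ± SD, n = 3.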

[4] = target: T1, Hsp90 co-chaperone Cdc37 (Homo sapiens) (UniProt Q16543); experiment: Inhibition of Cdc37 in human A549 cells assessed as disruption of HSP90 alpha-Cdc37 interaction by measuring decrease in Cdc37 protein level at 5 uM incubated for 6 hrs by immunoprecipitation based immunoblot analysis; type: cell-based
T1 sequence (whole entry): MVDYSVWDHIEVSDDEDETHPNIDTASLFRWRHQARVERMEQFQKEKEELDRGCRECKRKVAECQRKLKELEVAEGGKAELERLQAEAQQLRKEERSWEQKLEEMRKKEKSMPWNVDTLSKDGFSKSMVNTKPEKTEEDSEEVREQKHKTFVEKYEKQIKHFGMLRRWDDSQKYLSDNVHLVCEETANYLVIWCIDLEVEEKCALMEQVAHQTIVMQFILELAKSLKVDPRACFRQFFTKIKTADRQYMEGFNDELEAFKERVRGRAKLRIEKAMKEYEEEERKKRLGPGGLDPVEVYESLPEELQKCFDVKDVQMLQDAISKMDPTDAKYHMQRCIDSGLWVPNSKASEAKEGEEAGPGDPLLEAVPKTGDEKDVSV
How it was run: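 A549 cells (5×10^5 per 6 cm dish) were grown 24 h, then treated with 5 μM compound or DMSO for 6 h. Lysates were immunoprecipitated with Hsp90α antibody, and co-precipitated Cdc37 and Hsp90 were detected by Western blot. Mean ± SD, n = 3.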

[5] = target: T1, Hsp90 co-chaperone Cdc37 (Homo sapiens); experiment: Binding affinity to Cdc37 in human A549 cells assessed as inhibition of HSP90-Cdc37 interaction by measuring decrease in Akt phosphorylation level incubated for 12 hrs by Western blot analysis; type: cell-based
How it was run: (§2)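 A549 cells (5×10^5 per 6 cm dish) were allowed to settle 12 h, then treated with DMSO or compound at the indicated concentrations for 12 h. Lysates were adjusted to 3 mg/ml protein by BCA and resolved on 10% SDS-PAGE, then Western blotted. β-actin or Hsp90 served as the loading control. Three separate experiments, mean ± SD.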

[6] = tested on: A549; experiment: Induction of cell cycle arrest in human A549 cells assessed as accumulation at G2 phase at 0.2 uM incubated for 24 hrs by PI staining based flow cytometric analysis (reference value: 19.37%); type: functional; how it was run: as §1
[7] = target: T1, Hsp90 co-chaperone Cdc37 (Homo sapiens); experiment: Binding affinity to Cdc37 in human A549 cells assessed as inhibition of HSP90-Cdc37 interaction by measuring increase in BAX protein level at 1.25 to 5 uM incubated for 12 hrs by Western blot analysis; type: cell-based; how it was run: as §2
[8] = tested on: A549; experiment: Antiproliferative activity against human A549 cells assessed as inhibition of cell growth at 0.5 uM incubated for 48 hrs in presence of methyl thioglycolate by MTT assay relative to control; type: functional; conditions: A549, 48 h, read-out: GI
[9] = tested on: A549; experiment: Induction of apoptosis in human A549 cells assessed as late apoptotic cells at 1.2 uM incubated for 48 hrs by Annexin V-FITC and PI staining based flow cytometric analysis (reference value: 3.0%); type: functional
How it was run: (§3)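 A549 cells (4×10^5 per 6 cm dish) cultured 24 h, then treated 48 h with compound or DMSO. Cells gently harvested, washed twice in cold PBS, resuspended in binding buffer with Annexin V and PI, stained 15 min at room temperature in the dark, analysed by flow cytometry. Mean ± SD, n = 3.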

[10] = tested on: A549; experiment: Induction of cell cycle arrest in human A549 cells assessed as accumulation at S phase at 0.4 uM incubated for 24 hrs by PI staining based flow cytometric analysis (reference value: 27.59%); type: functional; how it was run: as §1
[11] = tested on: A549; experiment: Induction of apoptosis in human A549 cells assessed as necrotic cells at 1.2 uM incubated for 48 hrs by Annexin V-FITC and PI staining based flow cytometric analysis (reference value: 1.0%); type: functional; how it was run: as §3
[12] = tested on: A549; experiment: Antiproliferative activity against human A549 cells assessed as inhibition of cell growth at 1.5 uM incubated for 48 hrs by MTT assay relative to control; type: functional; conditions: A549, 48 h, read-out: GI
[13] = target: Heat shock protein HSP 90-alpha (Homo sapiens) (UniProt P07900); experiment: Binding affinity to full length Hsp90alpha (unknown origin) assessed as reduction in absorption at 440 nm reaching equilibrium within 5 mins at 100 uM by UV absorption analysis; conditions: in the assay text read “within 15 mins” for “within 5 mins”
How it was run: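 Compound (100 μM) mixed with GSH (100 μM), Cdc37 (1.5 μM) or Hsp90 (1.5 μM) in PBS containing 1% DMSO, incubated at 37 °C for 0, 5, 15 and 30 min. UV spectra scanned 200-500 nm, with absorbance at 440 nm compared against the 0 min value (A/A0). Mean ± SD, n = 3.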

[14] = tested on: A549; experiment: Induction of mitochondrial membrane potential loss in human A549 cells assessed as cells with hyperpolarized mitochondria by measuring decrease in J-aggregates red fluorescence intensity at 0.2 uM incubated for 24 hrs by JC1 staining based fluorescence microscopic method (reference value: 98.4%); type: functional; design: scale not given: the % may be the effect or the level left
[15] = target: T1, Hsp90 co-chaperone Cdc37 (Homo sapiens); experiment: Binding affinity to Cdc37 in human A549 cells assessed as inhibition of HSP90-Cdc37 interaction by measuring decrease in CDK4 protein level at 5 uM incubated for 12 hrs by Western blot analysis; type: cell-based
How it was run: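 A549 cells seeded 5×10^5 per 6 cm dish, grown 12 h, then exposed to compound or DMSO for 12 h. Lysates adjusted to 3 mg/ml protein (BCA), run on 10% SDS-PAGE, immunoblotted for p-Akt and Cdk4. Band levels quantified against Hsp90 loading control. Three separate experiments, mean ± SD.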

[16] = tested on: A549; experiment: Antiproliferative activity against human A549 cells assessed as inhibition of cell growth at 0.5 uM incubated for 48 hrs by MTT assay relative to control; type: functional; conditions: A549, 48 h, read-out: GI
[17] = tested on: A549; experiment: Induction of cell cycle arrest in human A549 cells assessed as accumulation at S phase at 0.8 uM incubated for 24 hrs by PI staining based flow cytometric analysis (reference value: 27.59%); type: functional; how it was run: as §1

CC1=C(O)C(=O)C=C2C1=CC=C1[C@@]2(C)CC[C@@]2(C)[C@@H]3C[C@](C)(C(=O)OCCCOC(=O)/C=C(\C#N)c4ccc(F)cc4)CC[C@]3(C)CC[C@]12C
viability at 0.3 µM [1]: 85.2% | IC50 [2]: 0.41 µM | Activity [3]: 15.55% | inhibition [4]: Active | inhibition [5]: Dose-dependent effect | Activity [6]: 16.78% | inhibition [7]: Active | inhibition of growth at 0.5 µM [8]: 68.3% | Activity [9]: 25.2% | Activity [10]: 23.34% | Activity [11]: 8.2% | inhibition of growth at 1.5 µM [12]: 78.5% | Activity [13]: Active | Activity [14]: 84.2% | inhibition [15]: Active | inhibition of growth at 0.5 µM [16]: 65.1% | Activity [17]: 23.85%

Reference: ChEMBL document CHEMBL4376838, “Discovery of Novel Celastrol Derivatives as Hsp90-Cdc37 Interaction Disruptors with Antitumor Activity” (J Med Chem, 2019)
